{"source": "ChEMBL document CHEMBL1150063", "about": "“Synergistic effect of flavones and flavonols against herpes simplex virus type 1 in cell culture. Comparison with the antiviral activity of propolis” (J Nat Prod, 1992)", "key": {"[1]": {"assay": "Cytotoxicity against african green monkey Vero cells", "assay_type": "cell-based", "conditions": "chlorocebus sabaeus", "procedure,_shortened": "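Uninfected Vero monolayers (ATCC CCL81; MEM with 10% newborn calf serum) in 25 cm2 flasks, 2.10^6 cells, four flasks per dilution, exposed to 0.05–5 mM in maintenance medium, diluted from DMSO stocks with MEM. After 96 h, morphology checked by microscopy; cells trypsinized and counted by trypan blue exclusion against untreated cultures. CC50 = concentration halving cell number.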"}, "Human alphaherpesvirus 1 [2]": {"test_system": "Human alphaherpesvirus 1", "assay": "Antiviral activity against HSV1 in african green monkey Vero cells assessed as log reduction of virus titer at 21.6 ug/ml", "assay_type": "functional", "procedure,_shortened": "(§1)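 Vero (ATCC CCL81) monolayers, confluent and 1 day old, in microtiter plates. Compound was diluted from DMSO stock into MEM and added just before infection with HSV-1 strain H 29 S at 100 TCID50/well. Each drug was tested in sextuplicate at 37° for 72 h. Wells were freeze-thawed 3 times, pooled and clarified, then titrated by limit dilution (CPE, TCID50/ml). Activity is the log10 titer reduction versus untreated controls.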"}, "Human alphaherpesvirus 1 [3]": {"test_system": "Human alphaherpesvirus 1", "assay": "Antiviral activity against HSV1 in african green monkey Vero cells assessed as log reduction of virus titer at 32.4 ug/ml", "assay_type": "functional", "procedure,_shortened": "as §1"}, "Human alphaherpesvirus 1 [4]": {"test_system": "Human alphaherpesvirus 1", "assay": "Antiviral activity against HSV1 in african green monkey Vero cells assessed as log reduction of virus titer at 1.4 ug/ml", "assay_type": "functional", "procedure,_shortened": "as §1"}, "Human alphaherpesvirus 1 [5]": {"test_system": "Human alphaherpesvirus 1", "assay": "Antiviral activity against HSV1 in african green monkey Vero cells assessed as log reduction of virus titer at 2.8 ug/ml", "assay_type": "functional", "procedure,_shortened": "as §1"}, "Human alphaherpesvirus 1 [6]": {"test_system": "Human alphaherpesvirus 1", "assay": "Antiviral activity against HSV1 in african green monkey Vero cells assessed as log reduction of virus titer at 10.8 ug/ml", "assay_type": "functional", "procedure,_shortened": "as §1"}, "Human alphaherpesvirus 1 [7]": {"test_system": "Human alphaherpesvirus 1", "assay": "Antiviral activity against HSV1 in african green monkey Vero cells assessed as log reduction of virus titer at 20.3 ug/ml", "assay_type": "functional", "procedure,_shortened": "as §1"}, "Human alphaherpesvirus 1 [8]": {"test_system": "Human alphaherpesvirus 1", "assay": "Antiviral activity against HSV1 in african green monkey Vero cells assessed as log reduction of virus titer at 30.5 ug/ml", "assay_type": "functional", "procedure,_shortened": "as §1"}, "Human alphaherpesvirus 1 [9]": {"test_system": "Human alphaherpesvirus 1", "assay": "Antiviral activity against HSV1 in african green monkey Vero cells assessed as log reduction of virus titer at 40.6 ug/ml", "assay_type": "functional", "procedure,_shortened": "as §1"}, "Human alphaherpesvirus 1 [10]": {"test_system": "Human alphaherpesvirus 1", "assay": "Antiviral activity against HSV1 in african green monkey Vero cells assessed as log reduction of virus titer at 5.4 ug/ml", "assay_type": "functional", "procedure,_shortened": "as §1"}, "Human alphaherpesvirus 1 [11]": {"test_system": "Human alphaherpesvirus 1", "assay": "Antiviral activity against HSV1 in african green monkey Vero cells assessed as log reduction of virus titer at 22.9 ug/ml", "assay_type": "functional", "procedure,_shortened": "as §1"}, "Human alphaherpesvirus 1 [12]": {"test_system": "Human alphaherpesvirus 1", "assay": "Antiviral activity against HSV1 in african green monkey Vero cells assessed as log reduction of virus titer at 34.3 ug/ml", "assay_type": "functional", "procedure,_shortened": "as §1"}, "Human alphaherpesvirus 1 [13]": {"test_system": "Human alphaherpesvirus 1", "assay": "Antiviral activity against HSV1 in african green monkey Vero cells assessed as log reduction of virus titer at 45.7 ug/ml", "assay_type": "functional", "procedure,_shortened": "as §1"}, "Human alphaherpesvirus 1 [14]": {"test_system": "Human alphaherpesvirus 1", "assay": "Antiviral activity against HSV1 in african green monkey Vero cells assessed as log reduction of virus titer at 12 ug/ml", "assay_type": "functional", "procedure,_shortened": "as §1"}, "Human alphaherpesvirus 1 [15]": {"test_system": "Human alphaherpesvirus 1", "assay": "Antiviral activity against HSV1 in african green monkey Vero cells assessed as log reduction of virus titer at 24.1 ug/ml", "assay_type": "functional", "procedure,_shortened": "as §1"}, "Human alphaherpesvirus 1 [16]": {"test_system": "Human alphaherpesvirus 1", "assay": "Antiviral activity against HSV1 in african green monkey Vero cells assessed as log reduction of virus titer at 36.2 ug/ml", "assay_type": "functional", "procedure,_shortened": "as §1"}, "Human alphaherpesvirus 1 [17]": {"test_system": "Human alphaherpesvirus 1", "assay": "Antiviral activity against HSV1 in african green monkey Vero cells assessed as log reduction of virus titer at 15 ug/ml", "assay_type": "functional", "procedure,_shortened": "as §1"}, "Human alphaherpesvirus 1 [18]": {"test_system": "Human alphaherpesvirus 1", "assay": "Antiviral activity against HSV1 in african green monkey Vero cells assessed as log reduction of virus titer at 5.7 ug/ml", "assay_type": "functional", "procedure,_shortened": "as §1"}, "Human alphaherpesvirus 1 [19]": {"test_system": "Human alphaherpesvirus 1", "assay": "Antiviral activity against HSV1 in african green monkey Vero cells assessed as log reduction of virus titer at 11.4 ug/ml", "assay_type": "functional", "procedure,_shortened": "as §1"}, "Human alphaherpesvirus 1 [20]": {"test_system": "Human alphaherpesvirus 1", "assay": "Antiviral activity against HSV1 in african green monkey Vero cells assessed as log reduction of virus titer at 10 ug/ml", "assay_type": "functional", "procedure,_shortened": "as §1"}, "Human alphaherpesvirus 1 [21]": {"test_system": "Human alphaherpesvirus 1", "assay": "Antiviral activity against HSV1 in african green monkey Vero cells assessed as log reduction of virus titer at 48.3 ug/ml", "assay_type": "functional", "procedure,_shortened": "as §1"}, "Human alphaherpesvirus 1 [22]": {"test_system": "Human alphaherpesvirus 1", "assay": "Antiviral activity against HSV1 in african green monkey Vero cells assessed as log reduction of virus titer at 60.4 ug/ml", "assay_type": "functional", "procedure,_shortened": "as §1"}, "Human alphaherpesvirus 1 [23]": {"test_system": "Human alphaherpesvirus 1", "assay": "Antiviral activity against HSV1 in african green monkey Vero cells assessed as log reduction of virus titer at 72.5 ug/ml", "assay_type": "functional", "procedure,_shortened": "as §1"}, "Human alphaherpesvirus 1 [24]": {"test_system": "Human alphaherpesvirus 1", "assay": "Antiviral activity against HSV1 in african green monkey Vero cells assessed as log reduction of virus titer at 5 ug/ml", "assay_type": "functional", "procedure,_shortened": "as §1"}, "Human alphaherpesvirus 1 [25]": {"test_system": "Human alphaherpesvirus 1", "assay": "Antiviral activity against HSV1 in african green monkey Vero cells assessed as log reduction of virus titer at 10.1 ug/ml", "assay_type": "functional", "procedure,_shortened": "as §1"}}}
{"smiles": "O=c1cc(-c2ccc(O)cc2)oc2cc(O)cc(O)c12", "note": "[APIGENIN]", "values": [{"measurement": "CC50", "setting": "[1]", "value": 54, "unit": "µg/mL"}, {"measurement": "Activity", "setting": "Human alphaherpesvirus 1 [2]", "value": 1}, {"measurement": "Activity", "setting": "Human alphaherpesvirus 1 [3]", "value": 1.5}, {"measurement": "Activity", "setting": "Human alphaherpesvirus 1 [4]", "value": 0.25}, {"measurement": "Activity", "setting": "Human alphaherpesvirus 1 [5]", "value": 0.4}]}
{"smiles": "O=c1cc(-c2ccccc2)oc2cc(O)cc(O)c12", "note": "[CHRYSIN]", "values": [{"measurement": "CC50", "setting": "[1]", "value": 76.2, "unit": "µg/mL"}, {"measurement": "Activity", "setting": "Human alphaherpesvirus 1 [6]", "value": 0.5}, {"measurement": "Activity", "setting": "Human alphaherpesvirus 1 [7]", "value": 0.5}, {"measurement": "Activity", "setting": "Human alphaherpesvirus 1 [8]", "value": 0.8}, {"measurement": "Activity", "setting": "Human alphaherpesvirus 1 [9]", "value": 1.1}, {"measurement": "Activity", "setting": "Human alphaherpesvirus 1 [10]", "value": 0.25}]}
{"smiles": "O=c1c(O)c(-c2ccccc2)oc2cc(O)cc(O)c12", "note": "[GALANGIN]", "values": [{"measurement": "CC50", "setting": "[1]", "value": 43.2, "unit": "µg/mL"}, {"measurement": "Activity", "setting": "Human alphaherpesvirus 1 [6]", "value": 2.3}, {"measurement": "Activity", "setting": "Human alphaherpesvirus 1 [2]", "value": 3.5}]}
{"smiles": "O=c1c(O)c(-c2ccc(O)cc2)oc2cc(O)cc(O)c12", "note": "[KAEMPFEROL]", "values": [{"measurement": "CC50", "setting": "[1]", "value": 91.5, "unit": "µg/mL"}, {"measurement": "Activity", "setting": "Human alphaherpesvirus 1 [11]", "value": 1.5}, {"measurement": "Activity", "setting": "Human alphaherpesvirus 1 [12]", "value": 3.1}, {"measurement": "Activity", "setting": "Human alphaherpesvirus 1 [13]", "value": 3.5}, {"measurement": "Activity", "setting": "Human alphaherpesvirus 1 [14]", "value": 0.1}, {"measurement": "Activity", "setting": "Human alphaherpesvirus 1 [15]", "value": 0.75}, {"measurement": "Activity", "setting": "Human alphaherpesvirus 1 [16]", "value": 1.25}]}
{"smiles": "O=c1cc(-c2ccc(O)c(O)c2)oc2cc(O)cc(O)c12", "note": "[LUTEOLIN]", "values": [{"measurement": "CC50", "setting": "[1]", "value": 22.9, "unit": "µg/mL"}, {"measurement": "Activity", "setting": "Human alphaherpesvirus 1 [17]", "value": 1.5}, {"measurement": "Activity", "setting": "Human alphaherpesvirus 1 [18]", "value": 0.9}, {"measurement": "Activity", "setting": "Human alphaherpesvirus 1 [19]", "value": 2.2}, {"measurement": "Activity", "setting": "Human alphaherpesvirus 1 [20]", "value": 1}]}
{"smiles": "O=c1c(O)c(-c2ccc(O)c(O)c2)oc2cc(O)cc(O)c12", "note": "[QUERCETIN]", "values": [{"measurement": "CC50", "setting": "[1]", "value": 151, "unit": "µg/mL"}, {"measurement": "Activity", "setting": "Human alphaherpesvirus 1 [21]", "value": 1.4}, {"measurement": "Activity", "setting": "Human alphaherpesvirus 1 [22]", "value": 2}, {"measurement": "Activity", "setting": "Human alphaherpesvirus 1 [23]", "value": 2.3}, {"measurement": "Activity", "setting": "Human alphaherpesvirus 1 [24]", "value": 0}, {"measurement": "Activity", "setting": "Human alphaherpesvirus 1 [25]", "value": 0.3}]}
